Reference: ChEMBL document CHEMBL4428050, “Design, Synthesis, and Biological Evaluation of Substituted Pyrimidines as Potential Phosphatidylinositol 3-Kinase (PI3K) Inhibitors” (J Med Chem, 2016)
Active and inactive are the calls of the source. The calls are words filed in the database; no cut-off is given here.

Tests used:
A549 = assay: Antiproliferative activity against human A549 cells after 72 hrs by CCK8 assay; format: functional, cell-based
[1] = Inhibition of PI3K p110alpha/p85 (unknown origin) using PIP2/ATP as substrate after 1 hr by kinase glo luminescent assay; set-up: species or system Homo sapiens
How it was run: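 PI3K p110α activity read by Kinase-Glo Plus luminescence. IC50 is the mean of triplicate measurements.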

Huh-7 = assay: Antiproliferative activity against human HuH7 cells after 72 hrs by CCK8 assay; format: functional, cell-based; conditions: Huh-7, 72 h
A-431 = assay: Antiproliferative activity against human A431 cells after 72 hrs by CCK8 assay; format: functional, cell-based
U-937 = assay: Antiproliferative activity against human U937 cells after 72 hrs by CCK8 assay; format: functional, cell-based
Bel-7402 = assay: Antiproliferative activity against human Bel7402 cells after 72 hrs by CCK8 assay; format: functional, cell-based; conditions: Bel-7402, 72 h
NCI-N87 = assay: Antiproliferative activity against human NCI-N87 cells after 72 hrs by CCK8 assay; format: functional, cell-based
PANC-1 = assay: Antiproliferative activity against human PANC1 cells after 72 hrs by CCK8 assay; format: functional, cell-based
DU-145 = assay: Antiproliferative activity against human DU145 cells after 72 hrs by CCK8 assay; format: functional, cell-based
BGC-823 = assay: Antiproliferative activity against human BGC823 cells after 72 hrs by CCK8 assay; format: functional, cell-based
HeLa = assay: Antiproliferative activity against human HeLa cells after 72 hrs by CCK8 assay; format: functional, cell-based
MCF7 = assay: Antiproliferative activity against human MCF7 cells after 72 hrs by CCK8 assay; format: functional, cell-based
SGC-7901 = assay: Antiproliferative activity against human SGC7901 cells after 72 hrs by CCK8 assay; format: functional, cell-based; conditions: SGC-7901, 72 h
MOLT-4 = assay: Antiproliferative activity against human MOLT4 cells after 72 hrs by CCK8 assay; format: functional, cell-based
K562 = assay: Antiproliferative activity against human K562 cells after 72 hrs by CCK8 assay; format: functional, cell-based
HT-1080 = assay: Antiproliferative activity against human HT1080 cells after 72 hrs by CCK8 assay; format: functional, cell-based; conditions: HT-1080, 72 h
SK-BR-3 = assay: Antiproliferative activity against human SK-BR-3 cells after 72 hrs by CCK8 assay; format: functional, cell-based; conditions: SK-BR-3, 72 h
MDA-MB-231 = assay: Antiproliferative activity against human MDA-MB-231 cells by WST8 assay; format: functional, cell-based
HL-60 = assay: Antiproliferative activity against human HL60 cells after 72 hrs by CCK8 assay; format: functional, cell-based; conditions: HL-60, 72 h
PC-3 = assay: Antiproliferative activity against human PC3 cells after 72 hrs by CCK8 assay; format: functional, cell-based; conditions: PC-3, 72 h
Homo sapiens = species: Homo sapiens; assay: Inhibition of PI3K in human U937 cells assessed as suppression of AKT phosphorylation at S473 after 24 hrs by Western blot analysis; format: cell-based

Compound	IC50 (A549; Homo sapiens, A549, 72 h) [µM]	IC50 [1] [µM]	IC50 (A-431; Homo sapiens, A-431, 72 h) [µM]	IC50 (U-937; Homo sapiens, U-937, 72 h) [µM]	IC50 (PANC-1; Homo sapiens, PANC-1, 72 h) [µM]	IC50 (DU-145; Homo sapiens, DU-145, 72 h) [µM]	IC50 (BGC-823; Homo sapiens, BGC-823, 72 h) [µM]	IC50 (HeLa; Homo sapiens, HeLa, 72 h) [µM]	IC50 (MCF7; Homo sapiens, MCF7, 72 h) [µM]	IC50 (MOLT-4; Homo sapiens, MOLT-4, 72 h) [µM]	IC50 (K562; Homo sapiens, K562, 72 h) [µM]	IC50 (SK-BR-3) [µM]	also measured
Nc1cc(C(F)(F)F)c(-c2cc(N3CCOCC3)nc(N3C[C@@H]4OCCO[C@@H]4C3)n2)cn1	4.98	0.117	2.55	1.76	3.67	4.81	4.57	4.31	4.95	2.51	1.75	–	IC50 (Huh-7): 4.84 µM; IC50 (Bel-7402): 5.82 µM; IC50 (NCI-N87; Homo sapiens, NCI-N87, 72 h): 1.97 µM; IC50 (SGC-7901): 3.75 µM; IC50 (HT-1080): 4.84 µM
Nc1cc(C(F)(F)F)c(-c2cc(N3C[C@@H]4OCCO[C@@H]4C3)nc(N3CCOCC3)n2)cn1	–	0.896	–	–	–	> 10	–	–	–	–	> 10	–	–
Oc1cccc(-c2nc(N3CCOCC3)c3oc4ncccc4c3n2)c1 [PI-103]	–	0.0074	–	–	–	–	–	–	–	–	–	–	–
Nc1cc(C(F)(F)F)c(-c2nc(N3CCOCC3)nc(N3C[C@H]4OCCO[C@@H]4C3)n2)cn1 (racemic)	4.03	0.032	> 10	3.05	6.23	–	9.57	–	8.15	1.21	–	–	IC50 (Huh-7): 5.66 µM; IC50 (Bel-7402): 5.9 µM; IC50 (NCI-N87; nci-n87): 0.77 µM; IC50 (DU-145; du-145): 3.3 µM; IC50 (HeLa; hela): > 10 µM; IC50 (SGC-7901): 4.46 µM; IC50 (K562; k562): > 10 µM; IC50 (HT-1080): 10 µM
CC(/C=C/C(=O)NO)=C\[C@@H](C)C(=O)c1ccc(N(C)C)cc1 [TRICHOSTATIN]	0.05	–	0.18	0.04	0.1	0.06	0.07	0.09	0.07	0.02	0.12	0.05	IC50 (Huh-7): 0.06 µM; IC50 (Bel-7402): 0.1 µM; IC50 (NCI-N87; Homo sapiens, NCI-N87, 72 h): 0.06 µM; IC50 (SGC-7901): 0.03 µM; IC50 (HT-1080): 0.08 µM
Nc1cc(C(F)(F)F)c(-c2cc(N3CCOCC3)nc(Nc3cccc(N4CCOCC4)c3)n2)cn1	4.57	0.118	11.5	10.4	8.52	0.99	–	> 100	16.5	4.07	14.9	6.53	IC50 (MDA-MB-231): 7.28 µM; IC50 (NCI-N87; Homo sapiens, NCI-N87, 72 h): 4.66 µM; IC50 (HL-60): 4.34 µM; IC50 (PC-3): 2.21 µM
CS(=O)(=O)N1CCN(c2nc(-c3cnc(N)cc3C(F)(F)F)cc(N3CCOCC3)n2)CC1	2.95	0.023	–	1.99	–	6.56	3.64	4.04	4.39	1.11	3.64	1.59	–
Nc1cc(C(F)(F)F)c(-c2ccc3c(N4CCOCC4)nc(N4CCOCC4)nc3c2)cn1	–	> 10	–	–	–	–	–	–	–	–	–	–	–
Nc1cc(C(F)(F)F)c(-c2nc(N3CCOCC3)nc(N3C[C@H]4OCCO[C@@H]4C3)n2)cn1	–	0.068	–	–	–	–	–	–	–	–	–	4.27	IC50 (A549; a549): 8.01 µM; IC50 (MDA-MB-231): 15.1 µM; IC50 (A-431; a-431): 14.1 µM; IC50 (U-937; u-937): 4.03 µM; IC50 (NCI-N87; nci-n87): 3.9 µM; IC50 (PANC-1; panc-1): 9.04 µM; IC50 (DU-145; du-145): 7.36 µM; IC50 (HeLa; hela): > 100 µM; IC50 (MCF7; mcf7): 7.32 µM; IC50 (MOLT-4; molt-4): 2.28 µM; IC50 (K562; k562): 24.6 µM; IC50 (HL-60): 2.7 µM; IC50 (PC-3): 5.63 µM
Nc1ncc(-c2cc(N3CCOCC3)nc(N3C[C@H]4OCCO[C@@H]4C3)n2)cn1 (racemic)	–	0.128	–	–	–	–	–	–	–	–	–	–	–
C[C@@H]1CN(c2cc(-c3cnc(N)cc3C(F)(F)F)nc(N3CCOCC3)n2)C[C@H](C)O1	–	0.224	–	–	–	–	–	–	–	–	–	–	–
C[C@@H]1CN(c2nc(-c3cnc(N)cc3C(F)(F)F)cc(N3CCOCC3)n2)C[C@H](C)O1	1.89	0.091	2.29	0.57	1.38	1.41	1.41	1.81	1.41	0.42	2.68	–	IC50 (Huh-7): 1.21 µM; IC50 (Bel-7402): 1.64 µM; IC50 (NCI-N87; Homo sapiens, NCI-N87, 72 h): 0.52 µM; IC50 (SGC-7901): 1.24 µM; IC50 (HT-1080): 1.98 µM
C[C@@H]1CN(c2cc(-c3cnc(N)cc3C(F)(F)F)nc(N3C[C@@H](C)O[C@@H](C)C3)n2)C[C@H](C)O1	–	> 10	–	–	–	–	–	–	–	–	–	–	–
C[C@@H]1CN(c2cc(-c3cnc(N)cc3C(F)(F)F)nc(N3C[C@@H]4OCCO[C@@H]4C3)n2)C[C@H](C)O1	–	5.75	–	–	–	–	–	–	–	–	–	–	–
C[C@@H]1CN(c2nc(-c3cnc(N)cc3C(F)(F)F)nc(N3C[C@H]4C[C@@H]3CO4)n2)C[C@H](C)O1	–	9.53	–	–	–	–	–	–	–	–	–	–	–
Nc1cc(C(F)(F)F)c(-c2cc(N3C[C@H]4OCCO[C@@H]4C3)nc(N3CCOCC3)n2)cn1 (racemic)	5.56	0.375	3.03	2.86	5.97	7.11	4.33	5.33	7.29	3.24	3.19	–	IC50 (Huh-7): 6.29 µM; IC50 (Bel-7402): 6.43 µM; IC50 (NCI-N87; Homo sapiens, NCI-N87, 72 h): 6.21 µM; IC50 (SGC-7901): 4.78 µM; IC50 (HT-1080): 5.64 µM
Nc1cc(C(F)(F)F)c(-c2cc(N3CCOCC3)nc(N3C[C@H]4OCCO[C@@H]4C3)n2)cn1	6.4	0.061	–	3.38	–	15	6.59	7.53	7.47	1.96	6.34	3.47	–
CS(=O)(=O)N1CCN(c2ccc(Nc3nc(-c4cnc(N)cc4C(F)(F)F)cc(N4CCOCC4)n3)cc2)CC1	5.46	0.031	5.9	2.39	2.36	6.71	–	> 100	4.97	1.11	11.2	1.63	IC50 (MDA-MB-231): 5.36 µM; IC50 (NCI-N87; Homo sapiens, NCI-N87, 72 h): 1.29 µM; IC50 (HL-60): 0.94 µM; IC50 (PC-3): 7.49 µM
Nc1cc(C(F)(F)F)c(-c2cc(N3CCOCC3)nc(NCCN3CCOCC3)n2)cn1	–	0.568	–	–	–	–	–	–	–	–	–	–	–
Nc1cc(C(F)(F)F)c(-c2cc(N3CCOCC3)nc(Nc3ccc(N4CCOCC4)cc3)n2)cn1	7.79	0.026	–	3.48	–	> 10	8.36	6.91	9.41	1.77	8.81	2.67	–
Nc1cc(C(F)(F)F)c(-c2cc(N3CCOCC3)nc(N3C[C@H]4C[C@@H]3CO4)n2)cn1	3.05	0.06	1.79	0.72	2.78	2.38	2.44	1.76	2.54	1.14	2.4	–	IC50 (Huh-7): 2.93 µM; IC50 (Bel-7402): 2.79 µM; IC50 (NCI-N87; Homo sapiens, NCI-N87, 72 h): 1.41 µM; IC50 (SGC-7901): 2.3 µM; IC50 (HT-1080): 2.72 µM
C[C@@H]1CN(c2nc(N3C[C@@H](C)O[C@@H](C)C3)c3ccc(-c4cnc(N)cc4C(F)(F)F)cc3n2)C[C@H](C)O1	–	> 10	–	–	–	–	–	–	–	–	–	–	–
Nc1cc(C(F)(F)F)c(-c2nc(N3CCOCC3)nc(N3C[C@@H]4OCCO[C@H]4C3)n2)cn1	9.5	0.038	32.2	5.53	7.64	1.08	–	> 100	9.29	2.08	24.5	3.67	IC50 (MDA-MB-231): 11.9 µM; IC50 (NCI-N87; Homo sapiens, NCI-N87, 72 h): 2.77 µM; IC50 (HL-60): 4.85 µM; IC50 (PC-3): 6.24 µM
Nc1cc(C(F)(F)F)c(-c2cc(N3CCOCC3)nc(N3C[C@@H]4OCCO[C@H]4C3)n2)cn1 (racemic)	–	–	–	–	–	–	–	–	–	–	–	–	inhibition (Homo sapiens): Active
Nc1cc(C(F)(F)F)c(-c2cc(N3CCOCC3)nc(N3C[C@@H]4OCCO[C@H]4C3)n2)cn1	–	0.035	–	–	–	–	–	–	–	–	–	1.6	IC50 (A549; a549): 2.49 µM; IC50 (U-937; u-937): 1.51 µM; IC50 (DU-145; du-145): 4.86 µM; IC50 (BGC-823; bgc-823): 2.79 µM; IC50 (HeLa; hela): 2.45 µM; IC50 (MCF7; mcf7): 3.82 µM; IC50 (MOLT-4; molt-4): 0.97 µM; IC50 (K562; k562): 2.56 µM
C[C@@H]1CN(c2nc(-c3cnc(N)cc3C(F)(F)F)nc(N3C[C@@H](C)O[C@@H](C)C3)n2)C[C@H](C)O1	–	> 10	–	–	–	–	–	–	–	–	–	–	–
C[C@@H]1CN(c2nc(-c3cnc(N)cc3C(F)(F)F)nc(N3C[C@@H]4OCCO[C@@H]4C3)n2)C[C@H](C)O1	–	> 10	–	–	–	–	–	–	–	–	–	–	–
